Experimental data as given in ChEMBL document CHEMBL1156908, “Characterization of tunable piperidine and piperazine carbamates as inhibitors of endocannabinoid hydrolases” (J Med Chem, 2010).

How the values were obtained:
[1] = biological target: T1, Fatty-acid amide hydrolase 1 (Mus musculus, UniProt O08914); assay: Inhibition of FAAH in mouse brain membrane; format: cell membranes
T1 sequence (O08914 whole entry): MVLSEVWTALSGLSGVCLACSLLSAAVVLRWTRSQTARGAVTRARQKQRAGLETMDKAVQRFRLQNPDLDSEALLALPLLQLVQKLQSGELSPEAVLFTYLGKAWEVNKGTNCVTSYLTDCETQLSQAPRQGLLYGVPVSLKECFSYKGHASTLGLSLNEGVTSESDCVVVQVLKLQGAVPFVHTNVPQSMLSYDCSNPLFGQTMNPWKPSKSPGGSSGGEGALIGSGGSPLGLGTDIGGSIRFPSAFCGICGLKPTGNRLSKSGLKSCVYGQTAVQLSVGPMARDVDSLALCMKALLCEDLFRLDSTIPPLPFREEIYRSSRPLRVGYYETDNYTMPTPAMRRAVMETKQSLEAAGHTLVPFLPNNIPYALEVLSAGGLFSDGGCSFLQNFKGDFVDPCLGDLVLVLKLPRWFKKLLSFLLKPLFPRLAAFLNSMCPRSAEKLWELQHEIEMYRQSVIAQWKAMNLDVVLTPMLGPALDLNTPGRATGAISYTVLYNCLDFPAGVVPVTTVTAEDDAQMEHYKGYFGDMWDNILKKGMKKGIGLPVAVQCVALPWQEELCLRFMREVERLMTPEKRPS
Outline: (§1)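 Mouse brain membrane fraction (Dounce homogenized in PBS pH 7.5, 1,400 × g debris spin, 64,000 × g 45 min pellet, resuspended) at 1 mg/ml in PBS. Inhibitor preincubated 30 min at 37°C, then FP-rhodamine 1 μM final for 30 min at 25°C. SDS-PAGE with in-gel fluorescence scanning. IC50 from fitted integrated band intensities, mean of at least triplicates.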

[2] = biological target: T2, Monoglyceride lipase (Mus musculus, UniProt O35678); assay: Inhibition of MAGL in mouse brain membrane; format: cell membranes; outline: as §1
T2 sequence (O35678 whole entry): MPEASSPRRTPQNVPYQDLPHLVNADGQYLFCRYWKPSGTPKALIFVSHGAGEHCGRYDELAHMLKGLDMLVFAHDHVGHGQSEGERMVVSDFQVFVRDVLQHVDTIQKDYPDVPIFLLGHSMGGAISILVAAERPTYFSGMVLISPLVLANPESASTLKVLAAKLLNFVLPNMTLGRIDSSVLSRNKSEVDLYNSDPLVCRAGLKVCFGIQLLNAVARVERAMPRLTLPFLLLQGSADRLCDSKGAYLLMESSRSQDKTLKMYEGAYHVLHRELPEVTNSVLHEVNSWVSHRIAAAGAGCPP

[3] = organism: Mus musculus; assay: Selectivity ratio of IC50 for mouse FAAH to IC50 for mouse MAGL
Outline: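 Competitive ABPP on mouse brain membrane proteome (Dounce-homogenized in PBS pH 7.5, 64,000 × g pellet, resuspended), diluted to 1 mg/ml in PBS. Inhibitor preincubated 30 min at 37°C, then FP-rhodamine 1 μM final for 30 min at 25°C. SDS-PAGE and in-gel fluorescence scanning. IC50s for FAAH and MAGL come from integrated band intensities, means of ≥3 runs; the ratio is taken from these.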

[4] = biological target: T3, Monoacylglycerol lipase ABHD6 (Mus musculus, UniProt Q8R2Y0); assay: Inhibition of ABHD6 in mouse brain membrane; format: cell membranes; outline: as §1
T3 sequence (Q8R2Y0 whole entry): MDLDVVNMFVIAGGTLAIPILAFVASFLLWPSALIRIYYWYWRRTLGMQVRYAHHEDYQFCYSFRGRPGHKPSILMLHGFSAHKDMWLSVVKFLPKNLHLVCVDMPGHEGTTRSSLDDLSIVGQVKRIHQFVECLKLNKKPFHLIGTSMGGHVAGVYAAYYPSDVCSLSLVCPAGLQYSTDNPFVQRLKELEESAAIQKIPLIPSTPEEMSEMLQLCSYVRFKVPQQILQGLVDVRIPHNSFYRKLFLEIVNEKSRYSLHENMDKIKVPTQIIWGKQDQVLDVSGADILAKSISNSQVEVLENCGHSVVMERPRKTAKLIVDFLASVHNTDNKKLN

[5] = biological target: T4, Patatin-like phospholipase domain-containing protein 6 (Mus musculus, UniProt Q3TRM4); assay: Inhibition of NTE in mouse brain membrane; format: cell membranes; outline: as §1
T4 sequence (Q3TRM4 whole entry): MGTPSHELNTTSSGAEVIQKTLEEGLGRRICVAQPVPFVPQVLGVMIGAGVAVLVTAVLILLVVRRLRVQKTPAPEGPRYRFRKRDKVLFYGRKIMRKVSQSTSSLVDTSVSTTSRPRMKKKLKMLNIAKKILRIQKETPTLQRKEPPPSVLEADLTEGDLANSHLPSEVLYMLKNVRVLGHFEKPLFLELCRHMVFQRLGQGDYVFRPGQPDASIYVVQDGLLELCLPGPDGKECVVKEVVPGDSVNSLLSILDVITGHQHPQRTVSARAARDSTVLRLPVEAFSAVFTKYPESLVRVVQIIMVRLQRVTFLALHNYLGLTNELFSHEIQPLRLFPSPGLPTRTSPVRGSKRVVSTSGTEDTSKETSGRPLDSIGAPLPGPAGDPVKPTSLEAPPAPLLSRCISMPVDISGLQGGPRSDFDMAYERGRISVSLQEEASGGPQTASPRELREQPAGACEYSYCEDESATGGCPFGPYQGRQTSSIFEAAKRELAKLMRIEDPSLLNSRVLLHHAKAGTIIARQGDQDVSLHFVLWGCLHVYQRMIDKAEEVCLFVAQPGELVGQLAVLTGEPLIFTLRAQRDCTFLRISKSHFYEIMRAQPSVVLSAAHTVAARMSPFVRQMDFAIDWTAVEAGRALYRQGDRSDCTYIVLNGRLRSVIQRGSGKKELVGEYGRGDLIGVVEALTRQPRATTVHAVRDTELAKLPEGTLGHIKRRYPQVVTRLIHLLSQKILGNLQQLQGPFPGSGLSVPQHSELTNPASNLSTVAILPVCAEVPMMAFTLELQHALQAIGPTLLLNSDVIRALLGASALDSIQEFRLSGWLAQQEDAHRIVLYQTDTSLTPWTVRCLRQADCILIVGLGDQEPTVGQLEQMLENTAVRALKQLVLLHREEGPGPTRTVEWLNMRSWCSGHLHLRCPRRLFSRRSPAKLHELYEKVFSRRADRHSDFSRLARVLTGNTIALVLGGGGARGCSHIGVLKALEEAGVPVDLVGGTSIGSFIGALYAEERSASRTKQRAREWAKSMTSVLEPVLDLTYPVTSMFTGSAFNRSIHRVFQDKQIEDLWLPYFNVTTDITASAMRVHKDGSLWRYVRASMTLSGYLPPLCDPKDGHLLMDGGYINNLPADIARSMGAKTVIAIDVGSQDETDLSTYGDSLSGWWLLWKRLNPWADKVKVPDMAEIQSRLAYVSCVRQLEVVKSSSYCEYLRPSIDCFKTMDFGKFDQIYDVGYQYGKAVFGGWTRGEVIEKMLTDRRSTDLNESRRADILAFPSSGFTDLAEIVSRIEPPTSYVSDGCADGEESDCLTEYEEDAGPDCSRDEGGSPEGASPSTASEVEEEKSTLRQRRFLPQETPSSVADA

[6] = biological target: T5, Patatin-like phospholipase domain-containing protein 6 (Mus musculus) (UniProt Q3TRM4); assay: Inhibition of NTE in mouse brain membrane at 100 uM; format: cell membranes
T5 sequence (whole entry): T4 sequence (Q3TRM4 whole entry)
Outline: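 Competitive ABPP on mouse brain membrane proteome at 1 mg/ml in PBS. Inhibitor at 100 μM for 30 min at 37°C, then FP-rhodamine 1 μM final for 30 min at 25°C. SDS-PAGE and in-gel fluorescence scanning. Percent loss of NTE band labeling.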

SMILES	IC50 [1] [µM]	IC50 [2] [µM]	Ratio IC50 [3]	IC50 [4] [µM]	IC50 [5] [µM]	inhibition [6] [%]
COc1ccc(C(O)(c2ccc(OC)cc2)C2CCN(C(=O)Oc3ccc([N+](=O)[O-])cc3)CC2)cc1	2.66	0.04	68	2.11		
O=C(Oc1ccc([N+](=O)[O-])cc1)N1CCC(C(O)(c2ccccc2)c2ccccc2)CC1	4.34	0.69	6	1.1		
COc1cccc(C(O)(c2cccc(OC)c2)C2CCN(C(=O)Oc3ccc([N+](=O)[O-])cc3)CC2)c1	5.83	0.56	10	0.46		
O=C(Oc1ccc([N+](=O)[O-])cc1)N1CCN(Cc2ccc3ccccc3c2)CC1	0.38	0.07		0.15	1.1	
O=C(Oc1ccc([N+](=O)[O-])cc1)N1CCN(Cc2cccc(Oc3ccccn3)c2)CC1	0.04	0.05		0.06	1.27	73
O=C(Oc1ccc([N+](=O)[O-])cc1)N1CCN(C(c2ccc(F)cc2)c2ccc(F)cc2)CC1	5.41	0.2	27	0.9		
O=C(Oc1ccc([N+](=O)[O-])cc1)N1CCN(Cc2cc(-c3ccccc3)cs2)CC1	0.28	0.01		1	0.89	
CN(CCC(c1ccccc1)c1ccccc1)C(=O)Oc1ccc([N+](=O)[O-])cc1	> 50	> 50		> 50		
COc1ccc(CN2CCN(C(=O)Oc3ccc([N+](=O)[O-])cc3)CC2)cc1	1.05	1.53		1.27	0.48	
O=C(Oc1ccc([N+](=O)[O-])cc1)N1CCN(Cc2ccc(-c3ccccc3)s2)CC1	0.04	0.05		0.22	0.08	
O=C(Oc1ccc([N+](=O)[O-])cc1)N1CCC(C(O)(c2ccc3c(c2)OCO3)c2ccc3c(c2)OCO3)CC1				3.27		
COc1ccc(C(O)(c2ccc(OC)c(OC)c2)C2CCN(C(=O)Oc3ccc([N+](=O)[O-])cc3)CC2)cc1OC	> 50	1.3		6.96		
O=C(Oc1ccc([N+](=O)[O-])cc1)N1CCC2(CC1)OC2(c1ccccc1)c1ccccc1	5.85	0.2	29	0.38		
COc1ccccc1C(O)(c1ccccc1OC)C1CCN(C(=O)Oc2ccc([N+](=O)[O-])cc2)CC1	15.1	0.51		1.1		
O=C(Oc1ccc([N+](=O)[O-])cc1)N1CCN(Cc2ccc(-c3ccccc3)o2)CC1	0.02	0.09		0.22	0.25	
O=C(Oc1ccc([N+](=O)[O-])cc1)N1CCN(Cc2ccccc2)CC1	0.93	0.9		0.74	0.61	
CN(C(=O)Oc1ccc([N+](=O)[O-])cc1)C(c1ccccc1)c1ccccc1	> 50	> 50		> 50		
O=C(Oc1ccc([N+](=O)[O-])cc1)N1CCN(Cc2ccc3ccccc3n2)CC1	1.04	0.08		0.49	0.91	
O=C(Oc1ccc([N+](=O)[O-])cc1)N1CCN(C2c3ccccc3Oc3ccccc32)CC1	9	6.12	2	2.12		
CN(C)c1ccc(C(O)(c2ccc(N(C)C)cc2)C2CCN(C(=O)Oc3ccc([N+](=O)[O-])cc3)CC2)cc1	10.5	2.12	5	1.02		
O=C(Oc1ccc([N+](=O)[O-])cc1)N1CCC(C(O)(c2ccc3ccccc3c2)c2ccc3ccccc3c2)CC1	4.69	0.81	6	3.43		
COc1ccc(C(O)(c2ccc(OC)cc2)C2CCN(C(=O)Oc3ccc([N+](=O)[O-])cc3)C2)cc1 (stereo not given)	> 50	> 50		> 50		
O=C(Oc1ccc([N+](=O)[O-])cc1)N1CCN(Cc2ccc(-c3ccccc3)cc2)CC1	4.6	0.015		1.65	4.27	
COc1cc(OCc2ccccc2)ccc1CN1CCN(C(=O)Oc2ccc([N+](=O)[O-])cc2)CC1	0.93	0.09		0.31	0.42	
COc1ccc(C(c2ccc(OC)cc2)C2CCN(C(=O)Oc3ccc([N+](=O)[O-])cc3)CC2)cc1	40.1	0.073	549	0.55		
O=C(Oc1ccc([N+](=O)[O-])cc1)N1CCC(C(O)(c2ccc(Cl)cc2)c2ccc(Cl)cc2)CC1	3.36	1.1	3	0.18		
O=C(Oc1ccc([N+](=O)[O-])cc1)N1CCN(Cc2ccccc2-c2ccccc2)CC1	3.57	0.67		2.86	0.33	
O=C(Oc1ccc([N+](=O)[O-])cc1)N1CCC(=C(c2ccccc2)c2ccccc2)CC1	3.5	1.39	3	1.3		
